In PubChem BioAssay AID492981 (Johns Hopkins Ion Channel Center, 2010) one finds inhibition data, which are given here for 33 compounds.

Inconclusive results are not listed. Activity calls are given as the source filed them.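 The calls were made as follows: active = compound whose replicate-averaged normalized fluorescence ratio fell more than 5 SD below the agonist-stimulated control mean; inactive = the rest, inconclusive results apart.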

Broadly, the inhibition is the drop in the measured response relative to a control, in per cent.

Short transient receptor potential channel 6 (Mus musculus), sequence (Q61143 whole entry, looked up): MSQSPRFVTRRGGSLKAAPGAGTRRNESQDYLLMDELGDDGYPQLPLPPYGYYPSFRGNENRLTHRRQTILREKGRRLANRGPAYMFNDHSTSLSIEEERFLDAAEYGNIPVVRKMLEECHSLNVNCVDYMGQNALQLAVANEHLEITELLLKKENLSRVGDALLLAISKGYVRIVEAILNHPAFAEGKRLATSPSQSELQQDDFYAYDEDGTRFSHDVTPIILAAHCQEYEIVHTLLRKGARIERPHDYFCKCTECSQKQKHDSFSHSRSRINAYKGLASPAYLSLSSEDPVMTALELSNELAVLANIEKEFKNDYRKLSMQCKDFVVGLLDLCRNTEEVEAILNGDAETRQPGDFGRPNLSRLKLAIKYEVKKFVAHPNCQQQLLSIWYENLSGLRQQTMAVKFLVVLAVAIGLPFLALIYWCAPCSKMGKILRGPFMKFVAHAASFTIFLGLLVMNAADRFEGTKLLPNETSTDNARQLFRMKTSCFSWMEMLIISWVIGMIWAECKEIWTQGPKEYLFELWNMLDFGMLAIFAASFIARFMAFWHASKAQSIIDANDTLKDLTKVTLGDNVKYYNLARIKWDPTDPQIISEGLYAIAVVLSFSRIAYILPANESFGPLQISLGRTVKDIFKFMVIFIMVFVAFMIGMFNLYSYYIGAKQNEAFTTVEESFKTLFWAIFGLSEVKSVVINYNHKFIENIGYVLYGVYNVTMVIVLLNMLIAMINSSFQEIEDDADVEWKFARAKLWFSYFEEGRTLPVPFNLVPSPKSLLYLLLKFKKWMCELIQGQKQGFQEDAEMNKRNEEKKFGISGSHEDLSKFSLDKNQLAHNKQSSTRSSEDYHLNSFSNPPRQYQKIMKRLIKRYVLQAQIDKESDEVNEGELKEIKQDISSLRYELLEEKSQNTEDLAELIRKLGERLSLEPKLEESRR

The target in the assay is Short transient receptor potential channel 6 (Mus musculus) (UniProt Q61143). Kind of assay: TRPC6 inhibition by TRPC4 inhibitor analogs, SAR follow-up, selectivity assay for selective TRPC4 inhibitor project, HEK293 cells, membrane potential dye, single concentration (AID 492981). The following applies: membrane potential dye fluorescence, at 10 µM, active compounds read high. The method in brief:
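assay system = HEK293 cells expressing mouse TRPC6 channel | probe or stimulus = ECmax acetylcholine | incubation = 45 min dye loading, 110 s compound preincubation | detection = membrane potential dye fluorescence, kinetic | read-out basis = percent inhibition of integrated fluorescence ratio, normalized to positive controls | replicates = at least duplicate wells per compound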
`FC(F)(F)c1cc(N2CCCCC2)nc2ccccc12`: the inhibition was -6.62% (inactive). The same measure for `Cc1cc(N2CCNCC2)nc2ccccc12`: 37.2%; for `Cc1cc(N2CCCCC2)nc2ccc(F)cc12`: 3.78% (inactive); for `Cc1cc(N2CCCC(O)C2)nc2ccccc12` (stereo not drawn): 26.7%. For `Cc1cc(N2CCCC2)nc2ccccc12` the value was 57.9%; for `c1ccc(-c2cc(N3CCCCC3)nc3ccccc23)cc1`, 19.4% (inactive); for `FC(F)(F)c1cc(N2CCCC2)nc2ccccc12`, 11.5% (inactive). `c1ccc(-c2cc(N3CCCC3)nc3ccccc23)cc1`: the inhibition is 2.24% (inactive). The same measure for `Cc1cc(N2CCN(c3ncccn3)CC2)nc2ccccc12`: 6.28% (inactive). The same measure for `Cc1cc(N2CCN(c3ccccc3C#N)CC2)nc2ccccc12`: 0.71% (inactive); for `Cc1cc(N2CCCC2)nc2c(C)cccc12`: 33.9% (inactive); for `Cc1ccnc(N2CCCCC2)c1`: -2.93% (inactive). For `Cc1ccnc(N2CCCCC2)n1` the value was -9.81% (inactive); for `Cc1cc(N2CCOCC2)nc2ccccc12`, 2.35% (inactive).

Consider `COc1ccccc1N1CCN(c2cc(C)c3ccccc3n2)CC1`, for which the inhibition was 11.7% (inactive). For `Cc1ccc2nc(N3CCCCC3)cc(C)c2c1` the value was 37.5% (inactive); for `CCc1ccc2nc(N3CCCCC3)cc(C)c2c1`, 13.6% (inactive); for `Cc1cc(N2CCC[C@@H]2C)nc2ccccc12`, 47.6%. `Cc1ccnc(N2CCCC2)c1`: the inhibition was -27.6% (inactive).

For the compound `Cc1cc(N2CCC(N3CCOCC3)CC2)nc2ccccc12`, the inhibition is 44.8%. The same measure for `Cc1cc(N2CCN(CC3CCCO3)CC2)nc2ccccc12` (stereo not drawn): 14.3% (inactive); for `COc1ccc(N2CCN(c3cc(C)c4ccccc4n3)CC2)cc1`: 15.5% (inactive). The same measure for `Cc1cc(N(C)CCN(C)C)nc2ccccc12`: 18.1% (inactive). The same measure for `COCCN(C)c1cc(C)c2ccccc2n1`: 22.2% (inactive); for `Cc1cc(N2CCN(c3ccncc3)CC2)nc2ccccc12`: 61.2%; for `Cc1cc(N2CC(C)CC(C)C2)nc2ccccc12` (stereo not drawn): 16.4% (inactive). Consider `Cc1cc(N2CCOc3ccccc32)nc2ccccc12`, for which the inhibition was 13.7% (inactive). For `Cc1ccnc(N2CCCC2)n1` the value was -6.71% (inactive); for `Cc1cc(N2CCCCC2)nc2ccccc12`, 42.7%; for `Cc1cc(N2CCCCC2)nc2c(C)cccc12`, 3.23% (inactive). As for `Cc1cc(N2CCN(C)CC2)nc2ccccc12`, the inhibition is 2.9% (inactive). The same measure for `CCN(CC)c1cc(C)c2ccccc2n1`: 9.79% (inactive); for `Cc1cc(N2CCC(C)CC2)nc2ccccc12`: 13.6% (inactive).
